Measured values from article PMC3041652 (Arteriosclerosis, thrombosis, and vascular biology, 2011).

Tests used:
[1] = tested on: elastinolytic activity in brachiocephalic atherosclerotic lesions; test: Elastinolytic in situ zymography of brachiocephalic artery lesions; type: biochemical, mouse
How it was run: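 Brachiocephalic lesion sections came from apoE-knockout mice fed a high-fat diet for 12 weeks. They were incubated with a fluorescently quenched elastin substrate in incubation buffer alone or with added 100 nmol/L test compound, 20 mmol/L EDTA or 1 μmol/L reference MMP inhibitor. Elastinolytic activity was read as green fluorescence.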

mouse MMP-12 = mouse MMP-12 (Mus musculus, UniProt P34960); test: Inhibition of mouse MMP-12; type: biochemical
[2] = Plasma concentration of inhibitor after osmotic minipump infusion; type: in vivo, apoE-knockout mice
How it was run: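 ApoE-knockout mice on a high-fat diet (n=6) received test compound at 4.6 mg/kg body weight per day by osmotic minipump. MMP inhibitory activity in plasma was measured with a fluorogenic substrate, and inhibitor concentration was derived from a calibration inhibition curve. Intact compound in plasma extracts was confirmed by micro-HPLC coupled to mass spectrometry.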

[3] = Body weight and plasma lipids after 4 weeks of infusion; type: in vivo, apoE-knockout mice; conditions: 4.6 mg/kg per day for 4 weeks
[4] = tested on: apoE-knockout mice atherosclerotic plaques; type: in vivo, mouse
How it was run: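 ApoE-null mice (71% C57BL/6, 29% 129 background), both sexes, fed a high-fat diet for 8 weeks. They then received subcutaneous interscapular osmotic minipumps of test compound at 4.6 mg/kg body weight per day in sterile PBS (n=23) or PBS alone (n=27), with the diet continued 4 weeks. Brachiocephalic artery, proximal aorta, descending aorta and heart were analysed histologically. Apoptosis and calcification were scored by immunohistochemistry; calcification area was normalised to lesion area; mean±SEM.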

[5] = tested on: monocyte/macrophage invasion; test: In vivo subcutaneous sponge monocyte/macrophage invasion assay; parameters: species or system C57Bl/6;Sv129 mice
How it was run: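 Male C57Bl/6;Sv129 mice carrying multiple subcutaneous sponges were infused by osmotic minipump with test compound (n=7) or PBS (n=7). Sponges were retrieved and either used to isolate monocytes/macrophages or formalin-fixed for histology of proliferation and apoptosis.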

[6] = tested on: mouse monocyte-derived macrophages; test: In vitro proliferation of monocyte-derived macrophages; type: cell-based; conditions: 100 nmol/L
[7] = tested on: mouse monocyte-derived macrophages; test: In vitro serum starvation-induced apoptosis of macrophages; type: cell-based
[8] = tested on: rabbit granuloma foam-cell macrophages; test: In vitro serum starvation-induced apoptosis of foam-cell macrophages; type: cell-based
[9] = tested on: mouse smooth muscle cells; test: FasL-induced apoptosis of smooth muscle cells; type: cell-based; conditions: untreated cells 78±29; unchanged
N-cadherin = N-cadherin Western blotting in macrophages treated with active MMP-12; type: cell-based
other MMPs [10] = tested on: other MMPs
human MMP-12 = conditions: read-out: Ki against human MMP-12; cited from earlier work
other MMPs [11] = conditions: cited from earlier work
[12] = compared with active MMP-12 alone, 100 nmol/L

Chain of mouse MMP-12 (P34960 110-473): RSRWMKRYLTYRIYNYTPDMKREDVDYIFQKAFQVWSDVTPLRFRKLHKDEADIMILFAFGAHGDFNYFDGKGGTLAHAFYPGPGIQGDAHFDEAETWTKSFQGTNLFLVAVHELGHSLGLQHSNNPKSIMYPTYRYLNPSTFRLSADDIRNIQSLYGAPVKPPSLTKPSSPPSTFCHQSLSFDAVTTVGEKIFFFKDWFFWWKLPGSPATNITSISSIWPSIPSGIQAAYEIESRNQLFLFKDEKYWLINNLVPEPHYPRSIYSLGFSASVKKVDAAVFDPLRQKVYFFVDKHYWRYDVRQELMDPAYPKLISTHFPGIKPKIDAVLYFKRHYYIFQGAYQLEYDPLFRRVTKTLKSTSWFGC

## CNC(=O)[C@H](Cc1ccccc1)NC(=O)[C@H](CC(C)C)[C@H](CSc1cccs1)C(=O)NO [BB94, reference compound]
[1]; 1 μmol/L
  reduction of elastinolytic activity: 95±4%

## O=C(O)CN(CCN(CC(=O)O)CC(=O)O)CC(=O)O [EDTA, reference compound]
[1]; 20 mmol/L
  reduction of elastinolytic activity: 94±5%

## NC(=O)[C@H](CCC(=O)O)NC(=O)[C@H](CCC(=O)O)NC(=O)[C@H](Cc1cc(-c2ccc(-c3cccc(Cl)c3)cc2)no1)CP(=O)(O)c1ccc(Br)cc1 [RXP470.1]
Mouse MMP-12
  Ki: 4 nM
[2]
  form observed in plasma of infused mice (mass spectroscopy fingerprint analysis): intact form
[3]
  tolerability: well tolerated
[3]; control 35.7±1.2 g
  body weight: 36.2 ± 0.9 g
[4]; at 4 different vascular sites, male and female mice, Western diet
  reduction of atherosclerotic plaque cross-sectional area: approximately 50%
[4]; baseline 15.3±3.0%
  frequency of intraplaque macrophage apoptosis: 18.1±5.8%
[4]; brachiocephalic artery plaques
  reduction in apoptotic frequency, cleaved PARP-1 immunohistochemistry: 57%
  reduction in apoptotic frequency, pyknotic/fragmented nuclei: 43%
[4]; brachiocephalic artery plaques, P<0.05
  reduction of the number of ISEL-positive macrophages: 42%
[4]; brachiocephalic artery, P<0.05
  increase of smooth muscle cell:macrophage ratio: 33%
[4]; brachiocephalic artery, control 31±3%, P<0.05
  smooth muscle cells as a proportion of all plaque cells: 41±3%
[4]; brachiocephalic artery, control 42±1%, P<0.01
  percentage of macrophages of plaque cells: 36±2%
[4]; control 5.9±2.2%
  area of calcification normalized to lesion area: 0.8±0.6%
[4]; control 14.8±3.1%
  percentage of proliferating macrophages in brachiocephalic plaques, Ki67: 13.6±2.2%
[4]; control 24±2%
  necrotic core size, percentage of total plaque area: 13±3%
[4]; control 37%, P<0.05
  number of lesions showing elastin fragmentation: 8%
[4]; did not reach statistical significance
  increase in collagen content of lesions: 26%
[4]; no inhibitor 8.7±1.0, baseline 10.2±1.5
  minimum cap thickness: 16.4±2.2 μm
[4]; treated mice, at commencement of drug administration 147±32
  lesion size, brachiocephalic artery: 153±31 ×10^3 μm^2
[4]; vs control
  total elastin content of plaques: no difference
[4]; vs control mice
  endothelial coverage over plaques: no differences
  expression of vascular cell adhesion molecule-1 and MCP-1 and -2: no difference
[4]; vs controls
  reduction in the number of mice with any detectable atherosclerotic lesion, thoracic aorta: 70%
  reduction in the number of plaques containing buried fibrous layers: 65%
[4]; vs controls after 12 weeks of high-fat feeding, P<0.05
  reduction of plaque cross-sectional area, brachiocephalic artery: 44%
[4]; vs controls, P<0.01
  decrease in the area of calcification normalized to lesion area: 86%
[4]; vs controls, P<0.05
  reduction in lesion necrotic core size: 46%
  reduction in plaque area, aortic sinus: 37%
  reduction in plaque area, proximal aorta: 61%
  reduction in plaque size, thoracic aorta: 88%
  reduction in the incidence of calcification in lesions: 72%
[1]; 100 nmol/L, P<0.05
  reduction of elastinolytic activity: 74%
[1]; 100 nmol/L, incubation buffer alone 4.1±0.5%
  elastinolytic activity, fluorescence of total plaque area: 1.1±0.3%
[5]; control 4.0±1.1%
  proliferative rate of sponge macrophages: 5.6±1.6%
[5]; mouse, in vivo
  apoptotic cells in sponges: no apoptotic cells were detected
[5]; vs controls, P<0.01
  reduction of invasive capacity of monocyte/macrophages: 48%
[6]; absence of added active MMP-12, control 36±5%
  macrophage proliferation: 46±13%
[6]; presence of added active MMP-12, MMP-12 alone 46±2%
  macrophage proliferation: 39±12%
[7]; [12]
  inhibition of apoptosis: 91%
[7]; no added MMP-12
  apoptotic rate relative to control cells: significantly reduced
[8]; [12]
  inhibition of apoptosis: 91%
[8]; no added MMP-12
  apoptotic rate relative to control cells: significantly reduced
[9]
  rate of FasL-induced apoptosis: 70±29 ×10^4 ALU
N-cadherin; coincubation with active MMP-12
  effect on reduction of full-length N-cadherin expression by active MMP-12: reversed
N-cadherin; in the presence of active MMP-12
  formation of the cleaved fragment of N-cadherin: negated
Other MMPs [10]
  in vitro selectivity for MMP-12 over other MMPs: greater than 100 fold
Human MMP-12
  Ki: 0.2 nM
Other MMPs [11]
  less potent against other MMPs than against human MMP-12: 2 to 4 orders of magnitude
